Data published in the RNAGym collection of RNA variant scans (doi:10.1126/science.aae0568).
Fewer inactive variants are shown than the library holds.

B1: tRNA (parent)
chain: GUUCCGUUGGCGUAAUGGUAACGCGUCUCCCUCCUAAGGAGAAGACUGCGGGUUCGAGUCCCGUACGGAACG

Variants of: B1
Assay: yeast fitness relative to wild type (ratio to wild type); higher = fitter; tRNA-Arg(CCU), competitive growth, 37 C, YPD
In short: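 The tRNA-Arg(CCU) gene variants were made by chemical synthesis with a 3% per-site mutation rate at 69 sites and inserted at the native genomic locus of Saccharomyces cerevisiae. After pooling, the strains were competed in YPD at 37°C for 24 hours in six parallel replicates. Gene amplicons from the start population and each end population were read by 100-nucleotide paired-end sequencing, and Darwinian fitness relative to wild type was taken from genotype frequency changes. Genotypes needed ≥ 100 starting reads, and estimates < 0.5 were set to 0.5.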

Point of comparison: C11G A65U, yeast fitness 0.656. Against it:
- C11G A42C G68C — lower, ≤ 0.5
- C11G A42G A45U — lower, ≤ 0.5
- C11G A42G A45U U47C U64C A70C — lower, ≤ 0.5
- C11G A42U A43C C55A C66U — lower, ≤ 0.5
- C11G A42U C49G G58C A69U — lower, ≤ 0.5
- C11G A43C C46G — lower, 0.514
- C11G A43G — lower, 0.641
- C11G A43U — higher, 0.726
- C11G A43U U47A A65U G67C — lower, ≤ 0.5
- C11G A45C U47C C61U A69G — lower, ≤ 0.5
- C11G A45G — lower, 0.636
- C11G A45G C49U C55A — lower, ≤ 0.5
- C11G A45G G67A — lower, 0.539
- C11G A45U C61G — lower, ≤ 0.5
- C11G A45U G50A G63A U64A — higher, 0.668
- C11G A57C — lower, 0.571
- C11G A57C C60U — lower, ≤ 0.5
- C11G A57G C61U — lower, 0.588
- C11G A65C — lower, 0.594
- C11G A65G — higher, 0.696
- C11G A65U A69U — lower, 0.625
- C11G A69C — higher, 0.683
- C11G A69C A70U — higher, 0.684
- C11G A69G — lower, 0.652
- C11G A69U — lower, 0.608
- C11G A70G — lower, 0.581
- C11G A70U — lower, 0.655
- C11G C22A — lower, 0.608
- C11G C22A C27G C31U U59A — lower, 0.569
- C11G C22A C31A A40G — lower, ≤ 0.5
- C11G C22A C31U A42G — higher, 0.659
- C11G C22A C31U A42G C66U — lower, ≤ 0.5
- C11G C22G — higher, 0.675
- C11G C22G A37G C60A A70G — lower, ≤ 0.5
- C11G C22G C24U G50C — lower, ≤ 0.5
- C11G C22G C27G C49U C62U — lower, ≤ 0.5
- C11G C22G C62U — lower, ≤ 0.5
- C11G C22U — lower, 0.653
- C11G C22U A40C C46U C60A — lower, ≤ 0.5
- C11G C22U A40G C55G C61G — lower, ≤ 0.5
- C11G C22U A40G C60G G63C — lower, ≤ 0.5
- C11G C22U A70U — lower, ≤ 0.5
- C11G C22U C24G C30G — lower, ≤ 0.5
- C11G C22U C30A — lower, ≤ 0.5
- C11G C22U G63C — lower, ≤ 0.5
- C11G C22U U53C — lower, ≤ 0.5
- C11G C24A A43C — lower, ≤ 0.5
- C11G C24A C66U — lower, ≤ 0.5
- C11G C24A U28G — lower, ≤ 0.5
- C11G C24A U28G G63A — lower, 0.586
- C11G C24G — lower, ≤ 0.5
- C11G C24G A42U — lower, ≤ 0.5
- C11G C24G C27G G48C — lower, ≤ 0.5
- C11G C24G C29U C62G C66A — lower, ≤ 0.5
- C11G C24G C55U A65U — lower, ≤ 0.5
- C11G C24G G44C — lower, ≤ 0.5
- C11G C24G G52C C55G — higher, 0.813
- C11G C24U — lower, 0.583
- C11G C24U A42G — lower, ≤ 0.5
- C11G C24U A42G A65G — lower, ≤ 0.5
- C11G C24U A42U A43U — lower, 0.653
- C11G C24U A42U A43U C66U — lower, ≤ 0.5
- C11G C24U A69C — lower, ≤ 0.5
- C11G C24U C30U U54A — lower, ≤ 0.5
- C11G C24U C31G C33U A43U — lower, ≤ 0.5
- C11G C24U C34G — lower, ≤ 0.5
- C11G C24U C49A — lower, 0.547
- C11G C24U G25A A42G — lower, ≤ 0.5
- C11G C24U G25A U47G — lower, ≤ 0.5
- C11G C24U G48A G67U A69C — lower, ≤ 0.5
- C11G C24U G48C — lower, 0.541
- C11G C24U U28C C62A — lower, ≤ 0.5
- C11G C27A — higher, 0.715
- C11G C27A C46G G50A C61U — lower, ≤ 0.5
- C11G C27A C66A — lower, ≤ 0.5
- C11G C27A G38A A65C — lower, 0.557
- C11G C27A G38A C55G — lower, ≤ 0.5
- C11G C27G C29G C34U — lower, 0.599
- C11G C27G C30G A70C — higher, 0.689
- C11G C27G C31A C60G — lower, ≤ 0.5
- C11G C27G C55A — lower, ≤ 0.5
- C11G C27U — higher, 0.706
- C11G C27U A37U C49U — lower, ≤ 0.5
- C11G C27U A37U G44A C62A — lower, 0.511
- C11G C27U A43C — lower, 0.502
- C11G C27U A43C A65G — lower, ≤ 0.5
- C11G C27U A43C C61G — lower, ≤ 0.5
- C11G C27U C33G A65C — lower, ≤ 0.5
- C11G C27U C33U — lower, 0.584
- C11G C27U C33U C62G — lower, ≤ 0.5
- C11G C27U G56A A57G — lower, ≤ 0.5
- C11G C27U U28A G52A C55U — lower, ≤ 0.5
- C11G C27U U32A G52A C60U A70C — lower, ≤ 0.5
- C11G C29A A40U — lower, ≤ 0.5
- C11G C29A A43C — lower, 0.572
- C11G C29A A43C C66A — lower, ≤ 0.5
- C11G C29A A43C U64C — lower, ≤ 0.5
- C11G C29A U35G A43G A70C — lower, ≤ 0.5
- C11G C29G — higher, 0.84
- C11G C29G A40G G41A C49A C62G — higher, 0.751
- C11G C29G A45U — lower, ≤ 0.5
- C11G C29G C31G — lower, ≤ 0.5
- C11G C29G C31G A37U — higher, 0.674
- C11G C29G C31G U54C U64A — lower, ≤ 0.5
- C11G C29G G50C — lower, ≤ 0.5
- C11G C29G U35C U47A G68C — lower, ≤ 0.5
- C11G C29U — lower, 0.557
- C11G C29U A45C C66G — lower, ≤ 0.5
- C11G C29U A57G — lower, ≤ 0.5
- C11G C29U C30U — lower, ≤ 0.5
- C11G C29U C30U U54A — lower, ≤ 0.5
- C11G C29U C31U C34U C62A C66U — lower, ≤ 0.5
- C11G C29U C61A A65C — lower, ≤ 0.5
- C11G C29U U35C A36C — lower, ≤ 0.5
- C11G C29U U47C C66A — lower, ≤ 0.5
- C11G C29U U59A A69U — lower, ≤ 0.5
- C11G C30A C62G G68C — lower, ≤ 0.5
- C11G C30G — lower, ≤ 0.5
- C11G C30G A37U G41A U53C A69U — lower, 0.516
- C11G C30G C31G U32A — lower, ≤ 0.5
- C11G C30G C33A A57C C61A — lower, 0.583
- C11G C30G C34A A37C C46U — lower, ≤ 0.5
- C11G C30G C49U C61G A70G — lower, ≤ 0.5
- C11G C30U — lower, 0.643
- C11G C30U A45G A57U C62U — lower, ≤ 0.5
- C11G C30U A65G — lower, 0.595
- C11G C30U C34U — lower, ≤ 0.5
- C11G C30U C46G G58C — lower, 0.617
- C11G C30U G39A A45C C49U — lower, 0.614
- C11G C30U G41C G50A G67C — lower, ≤ 0.5
- C11G C30U U35A U53G A70C — lower, ≤ 0.5
- C11G C30U U35A U53G C62U — lower, ≤ 0.5
- C11G C30U U54A — lower, ≤ 0.5
- C11G C31A G38C C55U G58A — lower, 0.577
- C11G C31A G39A G48A C61U A65C — lower, 0.56
- C11G C31G A42U — lower, 0.527
- C11G C31G C55A — lower, 0.618
- C11G C31G U47C C55G — lower, ≤ 0.5
- C11G C31U A42U A70U — lower, ≤ 0.5
- C11G C31U C33A C66U — lower, ≤ 0.5
- C11G C31U C61G — lower, 0.64
- C11G C31U U35A A37G A40C U47C U64G — lower, ≤ 0.5
- C11G C33A A40G C62A G67C — lower, ≤ 0.5
- C11G C33A G50C — lower, ≤ 0.5
- C11G C33G A57U — lower, ≤ 0.5
- C11G C33G C62G — lower, ≤ 0.5
- C11G C33U — lower, ≤ 0.5
- C11G C33U U59C — higher, 0.66
- C11G C34A — lower, 0.585
- C11G C34A A36U C60A — lower, ≤ 0.5
- C11G C34A A36U G48A G52C C60A C62U — lower, ≤ 0.5
- C11G C34A C60A — lower, ≤ 0.5
- C11G C34A G41C G51C G56A — lower, ≤ 0.5
- C11G C34A G44A C46U G68A — lower, ≤ 0.5
- C11G C34A G58C C60G — higher, 0.84
- C11G C34A U53A — lower, 0.609
- C11G C34G — lower, 0.524
- C11G C34G A36C — lower, ≤ 0.5
- C11G C34G A37U — lower, ≤ 0.5
- C11G C34G A65U — lower, ≤ 0.5
- C11G C34G C55G — lower, ≤ 0.5
- C11G C34G U59C — lower, ≤ 0.5
- C11G C34U — higher, 0.672
- C11G C34U A42C C61A A70U — lower, ≤ 0.5
- C11G C34U C55U — lower, ≤ 0.5
- C11G C34U C62G — lower, 0.542
